Assay results taken from ChEMBL document CHEMBL1949609, “Synthesis and biological evaluation of novel sinomenine derivatives as anti-inflammatory agents” (Eur J Med Chem, 2012).
Activity calls are given as the source filed them. The calls are words filed in the database; no cut-off is given here.

What was measured:
[1] = system: RAW264.7; assay: Antiinflammatory activity in mouse RAW264.7 cells assessed as inhibition of LPS-induced IL-6 production at 10 uM after 24 hrs by ELISA (reference value: 13412 +/- 1167.6 pg/ml); type: functional
In short: (§1)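 RAW264.7 cells (DMEM, 5% FBS, 37 °C, 5% CO2) were exposed to compound at 10 µM plus LPS 500 ng/mL at the same time, with 0.1% DMSO final. Supernatant TNF-α and IL-6 were measured by ELISA at 6, 12 and 24 h.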

[2] = molecular target: T1, Mitogen-activated protein kinase 1 and 3 (ERK2 and ERK1) (Mus musculus) (UniProt P63085+Q63844); assay: Inhibition of LPS-induced Erk1/2 phosphorylation in mouse RAW264.7 cells at 10 uM after 4 to 6 hrs by Western blot analysis; type: cell-based
In short: (§2)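 Cells were given compound at 10 µM with LPS 500 ng/mL and lysed (Triton X-100 buffer) at 2, 4 and 6 h. Protein was quantified by BCA, run on 10% SDS-PAGE and transferred to PVDF. Blots were probed for total and phosphorylated JNK, ERK1/2, p38, NF-κB p65 and IκBα.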

[3] = system: RAW264.7; assay: Antiinflammatory activity in mouse RAW264.7 cells assessed as inhibition of LPS-induced TNFalpha production at 10 uM after 12 hrs by ELISA (reference value: 4126.8 +/- 282 pg/ml); type: functional; in short: as §1
[4] = molecular target: T2, NF-kappa-B inhibitor alpha (Mus musculus) (UniProt Q9Z1E3); assay: Inhibition of LPS-induced IkappaBalpha phosphorylation in mouse RAW264.7 cells at 10 uM after 4 to 6 hrs by Western blot analysis; type: cell-based; in short: as §2
T2 sequence (whole entry): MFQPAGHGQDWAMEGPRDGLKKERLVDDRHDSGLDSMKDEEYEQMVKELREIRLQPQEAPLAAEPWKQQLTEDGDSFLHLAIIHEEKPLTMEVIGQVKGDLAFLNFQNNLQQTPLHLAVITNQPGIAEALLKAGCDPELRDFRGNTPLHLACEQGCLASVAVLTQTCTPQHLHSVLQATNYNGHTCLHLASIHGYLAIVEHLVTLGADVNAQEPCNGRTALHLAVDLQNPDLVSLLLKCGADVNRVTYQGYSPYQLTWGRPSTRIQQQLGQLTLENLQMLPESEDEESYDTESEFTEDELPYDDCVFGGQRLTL

[5] = system: RAW264.7; assay: Inhibition of MAPK-mediated NFkappa B subunit p65 phosphorylation in LPS-stimulated mouse RAW264.7 cells at 10 uM after 4 to 6 hrs by Western blot analysis; type: cell-based; in short: as §2
[6] = system: Mus musculus; assay: Antiinflammatory activity in BALB/c mouse assessed as increase in survival rate at 15 mg/kg, ip QD administered 3 days prior to LPS challenge measured after 19 hrs; type: functional; settings: route intraperitoneal
In short: (§3)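 Balb/c mice (~20 g), 10 per group, given compound in olive oil at 15 mg/kg i.p. once daily for 3 days, then LPS 20 mg/kg i.p. Cumulative survival was followed after LPS and analysed by Kaplan–Meier against LPS-only mice.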

[7] = system: RAW264.7; assay: Cytotoxicity against mouse RAW264.7 cells after 24 hrs by MTT assay; type: cell-based; settings: RAW264.7, 24 h
In short: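 Growth of non-LPS RAW264.7 cells was measured by MTT after 24 h with compound: MTT for 4 h, formazan dissolved in DMSO, OD570. Untreated cells were set as 100% viability. IC50 is the concentration giving 50% growth inhibition.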

[8] = system: RAW264.7; assay: Antiinflammatory activity in mouse RAW264.7 cells assessed as inhibition of LPS-induced IL-6 production at 10 uM after 6 hrs by ELISA (reference value: 1046.1 +/- 111.2 pg/ml); type: functional; in short: as §1
[9] = system: RAW264.7; assay: Inhibition of LPS-induced JNK phosphorylation in mouse RAW264.7 cells at 10 uM after 4 to 6 hrs by Western blot analysis; type: cell-based; in short: as §2
[10] = system: Mus musculus; assay: Antiinflammatory activity in BALB/c mouse assessed as decrease in LPS-induced serum TNFalpha level at 15 mg/kg, ip QD administered 3 days prior to LPS challenge measured after 3 hrs by ELISA; type: functional, organism-based; parameters: dose 15 mg/kg
In short: (§4)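 Balb/c mice were dosed i.p. at 15 mg/kg daily for 3 days (olive oil vehicle) before LPS 20 mg/kg i.p. Blood was drawn 3 h after LPS, and serum TNF-α and IL-6 were measured by ELISA. n = 6.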

[11] = system: RAW264.7; assay: Antiinflammatory activity in mouse RAW264.7 cells assessed as inhibition of LPS-induced TNFalpha production at 10 uM after 24 hrs by ELISA (reference value: 10124 +/- 1137.2 pg/ml); type: functional; in short: as §1
[12] = system: Mus musculus; assay: Antiinflammatory activity in BALB/c mouse assessed as decrease in LPS-induced serum IL-6 level at 15 mg/kg, ip QD administered 3 days prior to LPS challenge measured after 3 hrs by ELISA; type: functional, organism-based; parameters: dose 15 mg/kg; in short: as §4
[13] = molecular target: T2, NF-kappa-B inhibitor alpha (Mus musculus); assay: Inhibition of IKappaBalpha degradation in LPS-stimulated mouse RAW264.7 cells at 10 uM by Western blot analysis; type: cell-based; in short: as §2
[14] = molecular target: MAP kinase p38 (Mus musculus) (UniProt P47811+O08911+Q9WUI1+Q9Z1B7); assay: Inhibition of LPS-induced MAPK p38 phosphorylation in mouse RAW264.7 cells at 10 uM after 4 to 6 hrs by Western blot analysis; type: cell-based; in short: as §2
[15] = molecular target: Transcription factor p65 (Mus musculus) (UniProt Q04207); assay: Inhibition of NF-kappaB subunit p65 DNA binding activity in LPS-stimulated mouse RAW264.7 cells at 5 to 20 uM by electrophoretic mobility shift assay; type: cell-based
[16] = system: RAW264.7; assay: Antiinflammatory activity in mouse RAW264.7 cells assessed as inhibition of LPS-induced nitric oxide production after 24 hrs by Griess method; type: functional, cell-based; settings: RAW264.7, 24 h
In short: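 Cells were treated with compound (0.5–100 µM; 0.1% DMSO final) and LPS 500 ng/mL together for 24 h. Nitrite in the medium was read with Griess reagent (10 min, room temperature, dark) at OD540. IC50 comes from three separate experiments, each in triplicate.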

[17] = system: Mus musculus; assay: Antiinflammatory activity in BALB/c mouse assessed as increase in survival rate at 15 mg/kg, ip QD administered 3 days prior to LPS challenge measured after 3 hrs (reference value: 10%); type: functional; settings: route intraperitoneal
[18] = system: RAW264.7; assay: Antiinflammatory activity in mouse RAW264.7 cells assessed as inhibition of LPS-induced TNFalpha production at 10 uM after 6 hrs by ELISA (reference value: 2646.1 +/- 499.8 pg/ml); type: functional; in short: as §1
[19] = molecular target: T2, NF-kappa-B inhibitor alpha (Mus musculus); assay: Inhibition of LPS-induced IkappaBalpha phosphorylation in mouse RAW264.7 cells at 10 uM at 4 hrs by Western blot analysis; type: cell-based; in short: as §2
[20] = molecular target: Transcription factor p65 (Mus musculus) (UniProt Q04207); assay: Inhibition of NF-kappaB subunit p65 DNA binding activity in LPS-stimulated mouse RAW264.7 cells at 5 to 20 uM by luciferase reporter gene assay; type: cell-based
[21] = system: RAW264.7; assay: Antiinflammatory activity in mouse RAW264.7 cells assessed as inhibition of LPS-induced IL-6 production at 10 uM after 12 hrs by ELISA (reference value: 2145.1 +/- 368.7 pg/ml); type: functional; in short: as §1
[22] = molecular target: T2, NF-kappa-B inhibitor alpha (Mus musculus); assay: Inhibition of LPS-induced IkappaBalpha phosphorylation in mouse RAW264.7 cells at 10 uM at 6 hrs by Western blot analysis; type: cell-based; in short: as §2
[23] = molecular target: Transcription factor p65 (Mus musculus) (UniProt Q04207); assay: Inhibition of NF-kappaB subunit p65 DNA binding activity in LPS-stimulated mouse RAW264.7 cells at 10 uM after 20 mins by electrophoretic mobility shift assay; type: cell-based
In short: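 Nuclear extract (5 µg) was incubated with a biotin-labelled NF-κB consensus probe for 20 min at room temperature. Complexes were resolved on a 6% native gel in 0.5× TBE at 4 °C, then transferred to nylon and detected by chemiluminescence. Specificity was checked by 100-fold unlabelled competitor and p65 antibody supershift.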

[24] = system: RAW264.7; assay: Inhibition of MAPK-mediated NFkappa B subunit p65 phosphorylation in LPS-stimulated mouse RAW264.7 cells at 10 uM at 6 hrs by Western blot analysis; type: cell-based; in short: as §2
[25] = molecular target: T1, Mitogen-activated protein kinase 1 and 3 (ERK2 and ERK1) (Mus musculus); assay: […] of LPS-induced Erk1/2 phosphorylation in mouse RAW264.7 cells at 10 uM after 4 to 6 hrs by Western blot analysis; type: cell-based; in short: as §2
[26] = molecular target: T2, NF-kappa-B inhibitor alpha (Mus musculus); assay: Inhibition of IKappaBalpha degradation in LPS-stimulated mouse RAW264.7 cells at 10 uM at 4 to 6 hrs by Western blot analysis; type: cell-based; in short: as §2
[27] = molecular target: Transcription factor p65 (Mus musculus) (UniProt Q04207); assay: Inhibition of NF-kappaB subunit p65 DNA binding activity in LPS-stimulated mouse RAW264.7 cells at 20 uM after 24 hrs by luciferase reporter gene assay; type: cell-based
[28] = system: Mus musculus; assay: Antiinflammatory activity in BALB/c mouse assessed as decrease in LPS-induced mortality at 15 mg/kg, ip QD administered 3 days prior to LPS challenge; type: functional, organism-based; parameters: dose 15 mg/kg; in short: as §3
[29] = molecular target: Transcription factor p65 (Mus musculus) (UniProt Q04207); assay: Inhibition of NF-kappaB subunit p65 DNA binding activity in LPS-stimulated mouse RAW264.7 cells at 10 uM after 24 hrs by luciferase reporter gene assay; type: cell-based
[30] = system: RAW264.7; assay: Antiinflammatory activity in mouse RAW264.7 cells assessed as inhibition of LPS-induced TNFalpha production at 10 uM after 6 to 24 hrs by ELISA; type: functional, cell-based; in short: as §1
[31] = system: RAW264.7; assay: Antiinflammatory activity in mouse RAW264.7 cells assessed as inhibition of LPS-induced IL-6 production at 10 uM after 6 to 24 hrs by ELISA; type: functional, cell-based; in short: as §1

Chain of Transcription factor p65 (Mus musculus) (Q04207 whole entry): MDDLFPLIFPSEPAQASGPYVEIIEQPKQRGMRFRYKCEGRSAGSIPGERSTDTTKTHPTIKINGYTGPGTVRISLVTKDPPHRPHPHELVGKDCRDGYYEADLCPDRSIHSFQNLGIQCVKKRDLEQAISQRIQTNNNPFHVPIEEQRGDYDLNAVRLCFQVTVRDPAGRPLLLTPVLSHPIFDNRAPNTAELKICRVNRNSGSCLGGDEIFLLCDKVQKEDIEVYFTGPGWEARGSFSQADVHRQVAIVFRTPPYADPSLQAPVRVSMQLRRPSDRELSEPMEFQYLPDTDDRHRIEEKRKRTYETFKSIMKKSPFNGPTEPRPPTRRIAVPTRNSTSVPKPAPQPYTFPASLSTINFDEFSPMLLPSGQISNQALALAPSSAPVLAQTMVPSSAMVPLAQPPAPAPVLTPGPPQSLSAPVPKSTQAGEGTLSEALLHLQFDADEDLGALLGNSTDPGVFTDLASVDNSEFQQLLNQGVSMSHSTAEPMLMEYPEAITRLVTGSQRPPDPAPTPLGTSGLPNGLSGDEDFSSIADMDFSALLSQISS
T1 sequence (P63085 whole entry, looked up): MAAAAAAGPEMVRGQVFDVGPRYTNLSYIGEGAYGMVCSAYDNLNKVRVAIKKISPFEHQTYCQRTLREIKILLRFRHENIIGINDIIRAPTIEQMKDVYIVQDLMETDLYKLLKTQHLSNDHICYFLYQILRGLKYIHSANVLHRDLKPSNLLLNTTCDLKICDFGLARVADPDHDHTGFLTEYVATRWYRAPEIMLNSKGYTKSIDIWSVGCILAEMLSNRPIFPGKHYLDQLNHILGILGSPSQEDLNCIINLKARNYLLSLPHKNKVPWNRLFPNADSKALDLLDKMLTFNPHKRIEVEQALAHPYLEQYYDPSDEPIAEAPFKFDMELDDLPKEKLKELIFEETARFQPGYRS
T1 sequence (Q63844 whole entry, looked up): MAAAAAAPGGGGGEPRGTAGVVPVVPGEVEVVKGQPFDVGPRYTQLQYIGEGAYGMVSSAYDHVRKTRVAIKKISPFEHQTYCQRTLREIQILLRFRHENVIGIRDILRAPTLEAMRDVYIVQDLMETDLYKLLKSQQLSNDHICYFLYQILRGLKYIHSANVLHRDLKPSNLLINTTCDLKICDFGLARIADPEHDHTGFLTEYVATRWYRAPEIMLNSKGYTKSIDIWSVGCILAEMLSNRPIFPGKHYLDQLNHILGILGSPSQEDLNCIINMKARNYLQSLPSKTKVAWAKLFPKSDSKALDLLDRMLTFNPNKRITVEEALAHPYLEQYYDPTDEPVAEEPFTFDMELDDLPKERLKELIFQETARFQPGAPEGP

SMILES | Activity [1] | Activity [3] | IC50 [7] | Activity [8] | inhibition [9] | Activity [10] | Activity [11] | Activity [12] | inhibition [14] | IC50 [16] | survival at 15 mg/kg [17] | Activity [18] | Activity [21] | further results
CCCCCCCCC(=O)Oc1c(OC)ccc2c1[C@@]13CCN(C)[C@@H](C2)[C@H]1C=C(OC)C(=O)C3 | 486.3 pg/mL | 4503.8 pg/mL | 58.2 µM | 148.5 pg/mL | Active | Active | 9728.9 pg/mL | Active | Active | 24.1 µM | 30% | 2338.5 pg/mL | 223.7 pg/mL | inhibition [2]: Active; inhibition [4]: Active; inhibition [5]: Active; survival at 15 mg/kg [6]: 30%; inhibition [13]: Active; inhibition [15]: Active; inhibition [19]: inactive; inhibition [20]: Active
COC1=C[C@@H]2[C@@H]3Cc4ccc(OC)c(OCCCOc5c(OC)ccc6c5[C@@]57CCN(C)[C@@H](C6)[C@H]5C=C(OC)C(=O)C7)c4[C@]2(CCN3C)CC1=O | 13096.9 pg/mL | 3501.9 pg/mL | 41.1 µM | 949.7 pg/mL | inactive | Active | 8303.2 pg/mL | Active | inactive | 15.2 µM | 70% | 1817.6 pg/mL | 1667.8 pg/mL | inhibition [22]: Active; inhibition [23]: inactive; inhibition [24]: Active; Activity [25]: Active; inhibition [26]: Active; inhibition [27]: Active; Activity [28]: Active; inhibition [29]: inactive
COC1=C[C@@H]2[C@@H]3Cc4ccc(OC)c(O)c4[C@]2(CCN3C)CC1=O [SINOMENINE] | – | – | > 200 µM | – | – | – | – | – | – | > 200 µM | – | – | – | inhibition [30]: inactive; inhibition [31]: inactive
